High-throughput results as filed in PubChem BioAssay.
Sampled rows, rich in hits. Any-hit rate of the full collection: about 2.6%.
Platelet DG rel = platelet dense granule release activity. human platelet-rich plasma, SFLLRN dense granule ATP release, luminescence. inhibition, %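 (compounds screened at 7.5 µM in platelet-rich plasma)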. actives 0.22% (n = 300,000). AID 1663;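 active means mean replicate score, as percent of positive control, at or above 50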
SENP1 inh = SENP1 (human) catalytic domain inhibition. recombinant SENP1 catalytic domain, CyPet-SUMO1-YPet FRET cleavage. inhibition, % at 10 µM. actives 0.21% (n = 360,000);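 active means inhibition at least 30% at 10 µM, raw YFP signal under a set limit, fluorescence ratio 0.5 to 1.5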;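 further: 0% = enzyme with DMSO and 100% = no enzyme wells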
Target sequence (Q9P0U3 419-644 limits assumed): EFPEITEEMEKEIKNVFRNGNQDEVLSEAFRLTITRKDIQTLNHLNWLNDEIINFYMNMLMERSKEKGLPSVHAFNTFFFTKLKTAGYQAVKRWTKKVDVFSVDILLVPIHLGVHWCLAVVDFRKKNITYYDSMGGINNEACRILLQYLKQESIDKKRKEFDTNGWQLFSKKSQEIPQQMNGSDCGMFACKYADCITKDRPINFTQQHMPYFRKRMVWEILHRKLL
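Test system: human SENP1 catalytic domain; medium: Tris pH 8 buffer plus EDTA, NaCl, BME, BSA, NP40, catalase; incubation: 50 min reaction at room temperature; technique: FRET, CFP and YFP emission; controls: no-enzyme low control and enzyme-plus-DMSO high control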
SENP6 block = inhibitors of human SENP6 protease; Q9GZR1; Recombinant SENP6 catalytic domain, aminoluciferin luminescence; inhibition, % at 10 µM; actives 1.8% (n = 330,000);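 active means inhibition above about 50% at the single tested dose, limit read from the data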;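 further: plate controls were DMSO wells with enzyme for no effect and DMSO wells lacking enzyme for full effect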
SENP7 inh = blocks the human protease SENP7; recombinant SENP7, Z-RLRGG-aminoluciferin luminescence, 40 min; inhibition, % at 5 µM; actives 1.5% (n = 330,000); AID 434973;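 active means inhibition above about 50% at the single test dose, limit read from the data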;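 further: plate controls were DMSO with enzyme for no effect and no enzyme buffer wells for full effect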
SENP8 block-1 = inhibitors of human SENP8 protease; actives 0.64% (n = 360,000); inhibition, % at 20 µM; recombinant SENP8, Nedd8 substrate fluorescence; in the data active means inhibition mostly above about 40%, no sharp cut-off; inactive means mostly below about 27%
SENP8 block-2 = SENP8 protease inhibition. Q96LD8. inhibition, % at 10 µM. AID 2540. purified SENP8, Z-RLRGG-aminoluciferin cleavage, luminescence. actives 1.2% (n = 330,000); in the data active means inhibition above about 50%
SENP8 conf = confirmation of human SENP8 protease inhibitors; shares compounds with SENP7 inh; Recombinant SENP8, Z-RLRGG-aminoluciferin luminescence, 60 min; inhibition, % at 12.5 µM; actives 40% (n = 6,200); AID 488912;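 active means mean inhibition across replicates above about 50%, limit read from the data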
SENP6 confirm = confirmation of human SENP6 protease inhibitors | shares compounds with SENP7 inh | recombinant SENP6, Z-RLRGG-aminoluciferin luminescence | inhibition, % at 12.5 µM | actives 58% (n = 6,200)
SENP7 confirm = confirmation of human SENP7 protease inhibitors; actives 69% (n = 6,200); recombinant SENP7, Z-RLRGG-aminoluciferin luminescence, 40 min; inhibition, % at 12.5 µM; shares compounds with SENP7 inh
Casp3 select = caspase-3 inhibition (SENP selectivity assay); purified caspase-3, Z-DEVD-aminoluciferin luminescence, 60 min; inhibition, % at 12.5 µM; shares compounds with SENP7 inh; actives 60% (n = 6,200); AID 488918;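 active means mean inhibition above about 50%, limit read from the data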;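 further: plate controls were enzyme with DMSO for no effect and wells without caspase-3 for full effect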
Target sequence (P42574 28-227 limits assumed): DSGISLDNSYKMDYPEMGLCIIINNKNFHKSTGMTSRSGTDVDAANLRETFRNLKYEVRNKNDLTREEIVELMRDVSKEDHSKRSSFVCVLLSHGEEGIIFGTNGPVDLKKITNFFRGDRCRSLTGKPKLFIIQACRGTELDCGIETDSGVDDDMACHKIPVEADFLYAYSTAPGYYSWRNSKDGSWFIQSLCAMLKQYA
Luc interf = interferes with luciferase luminescence in SENP counter-screen. shares compounds with SENP7 inh. Pre-incubated SENP8/Z-RLRGG-aminoluciferin, luciferase luminescence interference. inhibition, % at 12.5 µM. actives 39% (n = 6,200). AID 488919;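 active means mean inhibition above about 50% when retested at one dose, limit read from the data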;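 further: plate controls were DMSO wells with completed reaction for no effect and substrate without enzyme for full effect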
An asterisk follows results filed as active; . = no result given.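 How the source made its calls, unless noted: active means mean inhibition above about 50% in the one-dose retest (limit read from the data); inactive means the rest.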

SMILES	Platelet DG rel	SENP1 inh	SENP6 block	SENP7 inh	SENP8 block-1	SENP8 block-2	SENP8 conf	SENP6 confirm	SENP7 confirm	Casp3 select	Luc interf
COc1ccc2c(c1)Cc1sc(NC(=O)c3ccccc3)nc1-2	1	-5	95*	90*	-24	91*	4	65*	88*	66*	24
O=C1NC(=S)N/C1=C/c1cc2c(cc1[N+](=O)[O-])OCO2	-2	-20	64*	26	-106	75*	13	63*	24	4	0
Cc1cc(/C(N)=N/OC(=O)c2cccc(Cl)c2)no1	8	1	31	13	36	13	.	.	.	.	.
O=C(CSC1=NS(=O)(=O)c2cc(Cl)ccc2N1)Nc1ccccc1C(F)(F)F	7	4	-12	-11	6	15	.	.	.	.	.
Nc1ccc2nn(-c3cccc4ccccc34)nc2c1	-5	-15	79*	77*	-490	85*	-3	27	16	6	7
CSc1nc(/C=C2\C=Nc3ccccc32)c(O)n1C	70*	-127	73*	52*	-5	54*	76*	74*	89*	71*	65*
CN(CCC#N)c1ccc(/C=C(\C#N)c2ccccn2)cc1	32	-27	76*	1	-15	80*	91*	92*	99*	89*	92*
CC(C)CNC(=S)N1CCC(C(=O)c2ccc(Cl)cc2)CC1	.	1	.	.	7	.	.	.	.	.	.
COc1cc(/C=C2\C(=O)N(c3ccc(S(N)(=O)=O)cc3)N=C2C)ccc1OC(=O)c1ccco1	-3	7	76*	70*	57*	26	12	35	-2	5	-1
N/C(=N\OC(=O)c1ccc(Cl)cc1)c1[nH]ncc1Br	52*	3	100*	100*	-6	96*	98*	98*	101*	98*	98*
Cc1cccc(C)c1-n1c(C)nn(CCOc2ccccc2)c1=O	3	1	16	8	20	6	.	.	.	.	.
O=C(Nc1ccc(Cl)cc1)c1ccc2ncsc2c1	.	-9	-5	2	-30	-2	.	.	.	.	.
CCc1ccc(CNc2ccc(O)cc2)cc1	5	4	81*	24	70*	77*	14	12	-1	6	5
O=C(NNC(=S)Nc1ccccc1Cl)c1ccccc1Br	3	2	73*	67*	13	73*	44	41	22	13	30
CCOc1ccc(NC(=O)c2cnccn2)cc1	6	2	36	39	14	-5	.	.	.	.	.
C=C(C)C(O)CC/C(C)=C/Cc1c(O)ccc(C(=O)/C=C/c2ccc(O)cc2)c1O (stereo not given)	.	8	88*	65*	36	90*	97*	96*	99*	37	39
COc1ccc(Cc2nc3ccc(C(=O)NCCn4ccnc4C)cc3o2)cc1OC	-6	0	-2	-5	-4	0	.	.	.	.	.
Cc1ccc(/C=N/N2CCN(c3ccccn3)CC2)cc1	1	4	1	-2	11	-16	.	.	.	.	.
Cc1nc2nc(-c3cccs3)cn2nc1C	6	-22	-3	-7	-367	-9	.	.	.	.	.
COC(=O)c1ccc(C(=O)N=c2sccn2C)cc1	21	-1	55*	52*	-22	35	46	44	76*	78*	7
O=C(Nc1ccc(N=Nc2ccccc2)cc1)c1ccc(Cl)cc1Cl	-4	-1	-5	4	20	-1	.	.	.	.	.
CC(=O)Oc1ccccc1/C=C/c1nc2ccccc2c(=O)o1	3	3	76*	66*	-41	65*	77*	74*	90*	94*	57*
c1ccc(-c2ccc(C3=Nn4c(Cn5nnc6ccccc65)nnc4SC3)cc2)cc1	-2	0	-1	8	20	-4	.	.	.	.	.
Cc1[nH]nc(Nc2ccc(C(C)C)cc2)c1[N+](=O)[O-]	-1	2	51*	16	15	39	42	39	77*	25	13
N#Cc1c(C(F)(F)F)cc(-c2ccc(Cl)cc2)[nH]c1=O	-4	-155	51*	23	-313	69*	-26	13	39	16	41
SMILES	Platelet DG rel	SENP1 inh	SENP6 block	SENP7 inh	SENP8 block-1	SENP8 block-2	SENP8 conf	SENP6 confirm	SENP7 confirm	Casp3 select	Luc interf
O=C(COc1ccccc1)Nc1cc(Cl)ccc1Cl	4	2	2	-3	16	-22	.	.	.	.	.
COc1ccc(/C=N/Nc2ccc(C(=O)O)cc2)c(OC)c1OC	13	2	-7	21	-197	7	.	.	.	.	.
O=C(C1=C(c2ccccc2)C(=O)c2ccccc2C1=O)c1ccccc1	-20	0	.	.	35	.	.	.	.	.	.
Cn1c(O)c(N=NC(=O)CNC(=O)c2ccccc2)c2ccccc21	0	1	-22	1	10	6	.	.	.	.	.
CC(C)(C)NC(=O)CN(C(=O)CSc1nnc(COc2ccccc2)o1)c1cccc(F)c1	-7	1	-5	52*	12	2	0	-1	-3	-4	-4
Fc1ccc(-c2nc(-c3cccs3)no2)cc1	5	1	95*	94*	15	86*	.	.	.	.	.
O=C(CN(Cc1ccc(Br)cc1)S(=O)(=O)c1ccccc1)NCC1CCCO1 (stereo not given)	-10	0	1	-3	13	-8	.	.	.	.	.
COc1ccc(-n2ncc3c(N4CCCCC4)ncnc32)cc1	12	-5	96*	98*	-351	93*	95*	98*	103*	96*	95*
CC(=Nc1cccc(O)c1)c1sc2ccccc2c1O	2	-75	91*	90*	-5	90*	84*	82*	93*	54*	72*
CC(=O)c1cc(C#N)c(SCC(=O)O)nc1C	27	4	9	10	11	1	.	.	.	.	.
COC(=O)CSc1nc(C)cc(C(F)(F)F)c1C#N	-12	4	-22	3	2	0	.	.	.	.	.
